ChEMBL document CHEMBL1151448, “Comparative antianaerobic activities of doripenem determined by MIC and time-kill analysis” (2008)

Columns and labels:
Format in all cases: functional
Bacteroides fragilis = experiment: Bactericidal activity against beta lactamase-positive Bacteroides fragilis isolated from intra-abdominal infection and pelvic inflammatory disease patients assessed as bacterial killing at MIC after 48 hrs by time kill analysis
Summary of the method: (§1)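 Macrodilution time-kill in prereduced brucella broth with 5% laked horse blood, hemin 5 μg/ml and vitamin K1 1 μg/ml, at final inoculum 10^6–10^7 CFU/ml. […] Viable counts were taken at 6, 12, 24 and 48 h on plates incubated 48 h anaerobically. 99.9% kill was taken as bactericidal.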

Clostridioides difficile = experiment: Bactericidal activity against Clostridium difficile isolated from intra-abdominal infection and pelvic inflammatory disease patients assessed as bacterial killing at MIC after 48 hrs by time kill analysis; summary of the method: as §1
Fusobacterium nucleatum = experiment: Bactericidal activity against beta lactamase-positive Fusobacterium nucleatum isolated from intra-abdominal infection and pelvic inflammatory disease patients assessed as bacterial killing at MIC after 48 hrs by time kill analysis
Summary of the method: (§2)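 Anaerobic macrodilution time-kill. Inoculum from brucella blood plates, prepared and diluted in prereduced brucella broth inside the anaerobe chamber. Final 10^6 to 10^7 CFU/ml in prereduced brucella broth with 5% laked horse blood cells, 5 μg/ml hemin and 1 μg/ml vitamin K1. […] Shaken at 35°C for 48 h. Viable counts taken at 6, 12, 24 and 48 h. 99.9% kill taken as bactericidal.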

Clostridium perfringens = experiment: Bactericidal activity against Clostridium perfringens isolated from intra-abdominal infection and pelvic inflammatory disease patients assessed as bacterial killing at MIC after 48 hrs by time kill analysis
Summary of the method: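 Time-kill in prereduced brucella broth with 5% laked horse blood cells, hemin and vitamin K1. […] Viable counts taken at 6, 12, 24 and 48 h, plates incubated 48 h anaerobically. Kill scored as 90%, 99% or 99.9%; 99.9% defines bactericidal.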

Prevotella intermedia = experiment: Bactericidal activity against beta lactamase-positive Prevotella intermedia isolated from intra-abdominal infection and pelvic inflammatory disease patients assessed as bacterial killing at MIC after 48 hrs by time kill analysis; summary of the method: as §2
[1] = system: Bacteroides thetaiotaomicron; experiment: Bactericidal activity against beta lactamase-positive Bacteroides thetaiotaomicron isolated from intra-abdominal infection and pelvic inflammatory disease patients assessed as bacterial killing at MIC after 48 hrs by time kill analysis; summary of the method: as §1
Finegoldia magna = experiment: Bactericidal activity against beta lactamase-positive Finegoldia magna isolated from intra-abdominal infection and pelvic inflammatory disease patients assessed as bacterial killing at MIC after 48 hrs by time kill analysis; summary of the method: as §2

Measured: Activity

C[C@@H](O)[C@H]1C(=O)N2C(C(=O)O)=C(SCCNC=N)C[C@H]12 [IMIPENEM ANHYDROUS]
99%: all assays above

C[C@@H](O)[C@H]1C(=O)N2C(C(=O)O)=C(S[C@@H]3CN[C@H](CNS(N)(=O)=O)C3)[C@H](C)[C@H]12 [DORIPENEM]
99%: all assays above
